{"data": "Experimental data gathered from unrelated publications", "effect on": "cell growth or viability", "note": "Each line is one published result; the experiments were not run side by side."}
{"SMILES": "S=C([S][Au-][P+](CCCCCC[P+]([Au-][S]C(=S)n1cccn1)(c1ccccc1)c1ccccc1)(c1ccccc1)c1ccccc1)n1cccn1", "cell line": "NCI/ADR-RES", "technique": "SRB", "endpoint": "GI50", "value": "3.99 µM"}
{"SMILES": "Cn1nnc2c(C(N)=O)ncn2c1=O", "cell line": "HGC-27", "endpoint": "EC50", "value": "176 µM"}
{"SMILES": "O=C(O)c1ccc(CN2CCC(CN[C@@H]3C[C@H]3c3ccccc3)CC2)cc1", "cell line": "NCI-H510A", "technique": "resazurin", "time": "10 days", "endpoint": "EC50", "value": "0.109 µM"}
{"SMILES": "CC1=C(O)C(=O)C=C2C1=CC=C1[C@@]2(C)CC[C@@]2(C)[C@@H]3C[C@](C)(C(=O)OCCCBr)CC[C@]3(C)CC[C@]12C", "cell line": "MGC-803", "technique": "MTT", "time": "48 h", "endpoint": "IC50", "value": "0.4 µM"}
{"SMILES": "COc1cccc(Oc2ccccc2NC(=O)CNC(=O)c2cccc3ccccc23)c1", "cell line": "NCI/ADR-RES", "technique": "SRB", "time": "48 h", "endpoint": "GI50", "value": "0.24 µM"}
{"SMILES": "COc1ccc(-c2ccc(-c3ccc(C(=N)N)nc3)s2)cc1", "cell line": "NCI/ADR-RES", "technique": "SRB", "endpoint": "GI50", "value": "1.94 µM"}
{"SMILES": "Cc1cc(C)n(C(=S)[S][Au][PH](CCCCCC[PH]([Au][S]C(=S)n2nc(C)cc2C)(c2ccccc2)c2ccccc2)(c2ccccc2)c2ccccc2)n1", "cell line": "NCI/ADR-RES", "technique": "SRB", "endpoint": "GI50", "value": "1.3 µM"}
{"SMILES": "C=CC(=O)N1CCN(c2nc(=O)n(-c3c(C)ccnc3C(C)C)c3nc(-c4c(O)cccc4F)c(F)cc23)[C@@H](C)C1", "cell line": "GP2d", "time": "5 days", "endpoint": "EC50", "value": "> 10 µM"}
{"SMILES": "COc1ccc(-c2ccc(-c3ccc(C(=N)N)nc3)s2)cc1Cl", "cell line": "NCI/ADR-RES", "technique": "SRB", "endpoint": "GI50", "value": "2.01 µM"}
{"SMILES": "C=CC(=O)N1CCN(c2cc(-c3noc([C@@]4(C)CCCc5sc(N)c(C#N)c54)n3)nc(N3CCN(C)C[C@@H]3C)c2)CC1", "cell line": "GP2d", "time": "5 days", "endpoint": "EC50", "value": "4.5 µM"}
{"SMILES": "CN1CCN(C(=O)[C@H](CCCN[C@@H]2C[C@H]2c2ccc(F)cc2)NC(=O)c2ccc(-n3ccnn3)cc2)CC1", "cell line": "NCI-H510A", "technique": "resazurin", "time": "10 days", "endpoint": "EC50", "value": "0.0105 µM"}
